Tests used:
[1] = molecular target: T1, Peroxisome proliferator-activated receptor gamma (Homo sapiens, UniProt P37231); test: Displacement of [3H]rosiglitazone from human PPARgamma ligand binding domain expressed in Escherichia coli BL21 after 12 hrs by liquid scintillation counting
T1 sequence (P37231 whole entry): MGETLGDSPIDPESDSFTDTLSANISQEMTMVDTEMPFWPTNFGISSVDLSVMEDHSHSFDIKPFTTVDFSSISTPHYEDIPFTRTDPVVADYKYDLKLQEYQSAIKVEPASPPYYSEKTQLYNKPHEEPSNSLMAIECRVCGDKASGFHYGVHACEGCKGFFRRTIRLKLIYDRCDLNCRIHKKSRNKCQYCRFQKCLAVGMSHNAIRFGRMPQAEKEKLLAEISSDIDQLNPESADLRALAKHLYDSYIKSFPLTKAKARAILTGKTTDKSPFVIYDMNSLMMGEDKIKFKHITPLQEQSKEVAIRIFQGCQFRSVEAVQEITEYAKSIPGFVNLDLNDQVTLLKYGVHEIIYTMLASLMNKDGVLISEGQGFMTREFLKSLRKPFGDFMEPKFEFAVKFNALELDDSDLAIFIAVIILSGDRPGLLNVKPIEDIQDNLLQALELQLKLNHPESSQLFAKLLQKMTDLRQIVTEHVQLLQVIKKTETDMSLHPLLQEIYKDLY
Outline: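 His-tagged hPPARγ LBD purified on Co2+ affinity resin, preincubated 12 h at 4 °C with 40 nM [3H]rosiglitazone (50 Ci/mmol) in 10 mM Tris pH 8.0, 50 mM KCl, 10 mM DTT. Unlabeled ligand or DMSO vehicle added, then a further 12 h at 4 °C. Bound and free label separated on Sephadex G-25 and counted by scintillation. Results as % bound vs vehicle; Ki from concentration-dependent displacement.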

Mus musculus = test: Antiinflammatory activity against carrageenan-induced air pouch inflammation in po dosed mouse assessed as inhibition of leukocyte infiltration administered 1 hr before carrageenan challenge measured after 6 hrs by hemocytometry relative to untreated control

Ki [1] [µM] | SMILES | inhibition (INH) (Mus musculus) [%]
4 | O=C1S/C(=C\c2ccc(Cl)cc2Cl)C(=O)N1Cc1c(F)cccc1Cl | 41.6
– | O=C1S/C(=C\c2ccc3c(c2)Cc2ccccc2-3)C(=O)N1Cc1cccc(Cl)c1 | 65.2
– | COc1ccc(/C=C2\SC(=O)N(Cc3cccc(Cl)c3)C2=O)cc1 | 42
– | COc1ccc(Br)cc1/C=C1\SC(=O)N(Cc2cccc(Cl)c2)C1=O | 47.4
43 | CS(=O)(=O)c1ccc(/C=C2\SC(=O)N(Cc3cccc(Cl)c3)C2=O)cc1 | 63.9
7.3 | CS(=O)(=O)c1ccc(/C=C2\SC(=O)N(Cc3ccccc3Br)C2=O)cc1 | 73.3
– | COc1ccc(/C=C2\SC(=O)N(Cc3cccc(Cl)c3)C2=O)cc1Br | 51.5
43.6 | O=C1S/C(=C\c2ccc(-c3ccccc3)cc2)C(=O)N1Cc1cccc(Cl)c1 | 67
– | CN(CCOc1ccc(CC2SC(=O)NC2=O)cc1)c1ccccn1 (stereo not drawn) [ROSIGLITAZONE] | 72
